Measured values: ChEMBL document CHEMBL5338733, “Heterobifunctional Ligase Recruiters Enable pan-Degradation of Inhibitor of Apoptosis Proteins” (J Med Chem, 2023)
Calls of active or inactive are those of the source. No cut-off for these calls is given here.

Experiments:
[1] = target: T1, von Hippel-Lindau disease tumor suppressor/Baculoviral IAP repeat-containing protein 2 (Homo sapiens) (UniProt Q13490+P40337); assay: PROTAC activity at VHL/IAP in human HG-3 cells harboring wild type VHL assessed as induction of cIAP1 degradation at 1 uM incubated for 16 hrs by western blot analysis; format: cell-based
Outline: (§1)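 HG3 cells expressing Cas9 (lentiviral, blasticidin-selected) transduced with sgRNA against VHL or control luciferase (≥95% tomato-positive by FACS at 48 h); treated 1 μM for 16 h; lysed, SDS-PAGE, PVDF immunoblot with ECL detection, bands quantified by densitometry.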

[2] = target: Baculoviral IAP repeat-containing protein 2 (Homo sapiens) (UniProt Q13490); assay: Induction of cIAP1 degradation in human VHL knock-out HG-3 cells at 1 uM incubated for 16 hrs by western blot analysis; format: cell-based; outline: as §1
[3] = target: T2, von Hippel-Lindau disease tumor suppressor/E3 ubiquitin-protein ligase XIAP (Homo sapiens) (UniProt P98170+P40337); assay: PROTAC activity at VHL/IAP in human HG-3 cells harboring wild type VHL assessed as induction of XIAP degradation at 1 uM incubated for 16 hrs by western blot analysis; format: cell-based; outline: as §1
[4] = target: Baculoviral IAP repeat-containing protein 3 (Homo sapiens) (UniProt Q13489); assay: Induction of cIAP2 degradation in human MM1.S cells assessed as remaining protein level at 0.1 uM incubated for 16 hrs by western blot analysis; format: cell-based
Outline: (§2)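 Lysed, run on SDS-PAGE and transferred to PVDF. Probed with primary antibodies overnight at 4 °C, then HRP secondaries, with ECL detection. Band densitometry normalized to loading control and to DMSO-treated cells. Averages of at least three independent experiments.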

[5] = target: Baculoviral IAP repeat-containing protein 2 (Homo sapiens) (UniProt Q13490); assay: Induction of cIAP1 degradation in human MM1.S cells at 1 uM incubated for 16 hrs by western blot analysis; format: cell-based
Outline: as §2, with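 “MM.1S cells treated 16 h at the stated concentration. Lysed,” for “Lysed,”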

[6] = target: von Hippel-Lindau disease tumor suppressor (Homo sapiens) (UniProt P40337); assay: Induction of VHL30 degradation in human MM1.S cells assessed as remaining protein level at 0.1 uM incubated for 16 hrs by western blot analysis; format: cell-based
Outline: as §2, with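 “MM.1S cells treated 16 h at the stated concentration. Lysed,” for “Lysed,”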

[7] = target: Baculoviral IAP repeat-containing protein 2 (Homo sapiens) (UniProt Q13490); assay: Induction of cIAP1 degradation in human MM1.S cells assessed as remaining protein level at 0.1 uM incubated for 16 hrs by western blot analysis; format: cell-based; outline: as §2
[8] = target: Protein cereblon/Zinc finger protein Aiolos (Homo sapiens) (UniProt Q96SW2+Q9UKT9); assay: PROTAC activity at CRBN/IKZF3 in human MM1.S cells assessed as induction of IKZF3 degradation at 1 uM incubated for 16 hrs by western blot analysis; format: cell-based
Outline: as §2, with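 “MM.1S cells treated 16 h at the stated concentration. Lysed,” for “Lysed,”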

[9] = target: T3, Protein cereblon/E3 ubiquitin-protein ligase XIAP (Homo sapiens) (UniProt P98170+Q96SW2); assay: PROTAC activity at CRBN/IAP in human MM1.S cells assessed as induction of XIAP degradation at 1 uM incubated for 16 hrs by western blot analysis; format: cell-based
Outline: as §2, with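 “MM.1S cells treated 16 h at the stated concentration. Lysed,” for “Lysed,”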

[10] = target: T4, von Hippel-Lindau disease tumor suppressor/IAP (Homo sapiens) (UniProt P98170+Q13489+Q13490+P40337); assay: PROTAC activity at VHL/IAP in human MM1.S cells assessed as induction of VHL30 degradation at 1 uM incubated for 16 hrs by western blot analysis; format: cell-based
Outline: as §2, with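 “MM.1S cells treated 16 h at the stated concentration. Lysed,” for “Lysed,”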

[11] = system: RPMI-8226; assay: Cytotoxicity against human RPMI-8226 cells assessed as reduction in cell viability measured after 96 hrs in presence of TNF-alpha by CellTiter-Glo luminescent assay; format: functional, cell-based; settings: RPMI-8226, 96 h
Outline: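 Cells kept in RPMI-1640 with 10% FBS, 1% penicillin/streptomycin and 1% L-glutamine at 37 °C, 5% CO2. Seeded with compounds and incubated 96 h at 37 °C with TNF-α at 1 ng/mL. Viability read by CellTiter-Glo luminescence and normalized to DMSO-treated control. Mean ± SD of biological triplicates.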

[12] = target: T5, von Hippel-Lindau disease tumor suppressor/Baculoviral IAP repeat-containing protein 3 (Homo sapiens) (UniProt Q13489+P40337); assay: PROTAC activity at VHL/IAP in human MM1.S cells assessed as induction of cIAP2 degradation at 0.1 to 1 uM incubated for 16 hrs by western blot analysis; format: cell-based; settings: dose 0.1-1 µM
Outline: (§3)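 MM.1S cells (RPMI-1640, 10% FBS, 1% pen/strep, 1% L-glutamine, 37 °C, 5% CO2) exposed to compound or DMSO for 16 h. Lysed in IP lysis buffer, SDS-PAGE, PVDF transfer, primary antibody overnight at 4 °C, HRP secondary, ECL detection. Bands quantified densitometrically, normalized to loading control and DMSO, reported as remaining protein; at least three independent experiments.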

[13] = target: T2, von Hippel-Lindau disease tumor suppressor/E3 ubiquitin-protein ligase XIAP (Homo sapiens); assay: PROTAC activity at VHL/IAP in human MM1.S cells assessed as induction of XIAP degradation at 0.1 to 1 uM incubated for 16 hrs by western blot analysis; format: cell-based; settings: dose 0.1-1 µM
Outline: as §2, with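 “MM.1S cells treated 16 h at the stated concentration. Lysed,” for “Lysed,”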

[14] = target: T4, von Hippel-Lindau disease tumor suppressor/IAP (Homo sapiens); assay: PROTAC activity at VHL/IAP in human MM1.S cells assessed as induction of VHL30 degradation by measuring remaining protein level at 0.1 uM incubated for 16 hrs by western blot analysis; format: cell-based
Outline: as §2, with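 “MM.1S cells treated 16 h at the stated concentration. Lysed,” for “Lysed,”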

[15] = target: T1, von Hippel-Lindau disease tumor suppressor/Baculoviral IAP repeat-containing protein 2 (Homo sapiens); assay: PROTAC activity at VHL/IAP in human MM1.S cells assessed as induction of cIAP1 degradation at 0.1 to 1 uM incubated for 16 hrs by western blot analysis; format: cell-based; settings: dose 0.1-1 µM; outline: as §3
[16] = target: Protein cereblon-IAP (Homo sapiens) (UniProt P98170+Q13489+Q13490+Q96SW2); assay: PROTAC activity at CRBN/IAP in human MM1.S cells assessed as induction of CRBN degradation by measuring remaining protein level at 0.1 uM incubated for 16 hrs by western blot analysis; format: cell-based
Outline: as §2, with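 “MM.1S cells treated 16 h at the stated concentration. Lysed,” for “Lysed,”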

[17] = target: Protein cereblon/Baculoviral IAP repeat-containing protein 3 (Homo sapiens) (UniProt Q13489+Q96SW2); assay: PROTAC activity at CRBN/IAP in human MM1.S cells assessed as induction of cIAP2 degradation by measuring remaining protein level at 0.1 uM incubated for 16 hrs by western blot analysis; format: cell-based
Outline: as §2, with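 “MM.1S cells treated 16 h at the stated concentration. Lysed,” for “Lysed,”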

[18] = target: T3, Protein cereblon/E3 ubiquitin-protein ligase XIAP (Homo sapiens); assay: PROTAC activity at CRBN/IAP in human MM1.S cells assessed as induction of XIAP degradation by measuring remaining protein level at 0.1 uM incubated for 16 hrs by western blot analysis; format: cell-based
Outline: as §2, with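 “MM.1S cells treated 16 h at the stated concentration. Lysed,” for “Lysed,”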

[19] = target: Protein cereblon/Baculoviral IAP repeat-containing protein 2 (Homo sapiens) (UniProt Q13490+Q96SW2); assay: PROTAC activity at CRBN/IAP in human MM1.S cells assessed as induction of cIAP1 degradation by measuring remaining protein level at 0.1 uM incubated for 16 hrs by western blot analysis; format: cell-based
Outline: as §2, with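 “MM.1S cells treated 16 h at the stated concentration. Lysed,” for “Lysed,”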

[20] = target: T5, von Hippel-Lindau disease tumor suppressor/Baculoviral IAP repeat-containing protein 3 (Homo sapiens); assay: PROTAC activity at VHL/IAP in human MM1.S cells assessed as induction of cIAP2 degradation at 10 nM incubated for 16 hrs by western blot analysis; format: cell-based; outline: as §3
[21] = target: T2, von Hippel-Lindau disease tumor suppressor/E3 ubiquitin-protein ligase XIAP (Homo sapiens); assay: PROTAC activity at VHL/IAP in human MM1.S cells assessed as induction of XIAP degradation at 10 nM incubated for 16 hrs by western blot analysis; format: cell-based; outline: as §3
[22] = target: T1, von Hippel-Lindau disease tumor suppressor/Baculoviral IAP repeat-containing protein 2 (Homo sapiens); assay: PROTAC activity at VHL/IAP in human MM1.S cells assessed as induction of cIAP1 degradation at 1 uM incubated for 16 hrs by western blot analysis; format: cell-based; outline: as §3
[23] = target: T5, von Hippel-Lindau disease tumor suppressor/Baculoviral IAP repeat-containing protein 3 (Homo sapiens); assay: PROTAC activity at VHL/IAP in human MM1.S cells assessed as induction of cIAP2 degradation at 1 uM incubated for 16 hrs by western blot analysis; format: cell-based; outline: as §3
[24] = target: T2, von Hippel-Lindau disease tumor suppressor/E3 ubiquitin-protein ligase XIAP (Homo sapiens); assay: PROTAC activity at VHL/IAP in human MM1.S cells assessed as induction of XIAP degradation at 1 uM incubated for 16 hrs by western blot analysis; format: cell-based; outline: as §3
[25] = target: T1, von Hippel-Lindau disease tumor suppressor/Baculoviral IAP repeat-containing protein 2 (Homo sapiens); assay: PROTAC activity at VHL/IAP in human MM1.S cells assessed as induction of cIAP1 degradation at 10 nM incubated for 16 hrs by western blot analysis; format: cell-based; outline: as §3

Sequence of Baculoviral IAP repeat-containing protein 2 (Homo sapiens) (Q13490 whole entry): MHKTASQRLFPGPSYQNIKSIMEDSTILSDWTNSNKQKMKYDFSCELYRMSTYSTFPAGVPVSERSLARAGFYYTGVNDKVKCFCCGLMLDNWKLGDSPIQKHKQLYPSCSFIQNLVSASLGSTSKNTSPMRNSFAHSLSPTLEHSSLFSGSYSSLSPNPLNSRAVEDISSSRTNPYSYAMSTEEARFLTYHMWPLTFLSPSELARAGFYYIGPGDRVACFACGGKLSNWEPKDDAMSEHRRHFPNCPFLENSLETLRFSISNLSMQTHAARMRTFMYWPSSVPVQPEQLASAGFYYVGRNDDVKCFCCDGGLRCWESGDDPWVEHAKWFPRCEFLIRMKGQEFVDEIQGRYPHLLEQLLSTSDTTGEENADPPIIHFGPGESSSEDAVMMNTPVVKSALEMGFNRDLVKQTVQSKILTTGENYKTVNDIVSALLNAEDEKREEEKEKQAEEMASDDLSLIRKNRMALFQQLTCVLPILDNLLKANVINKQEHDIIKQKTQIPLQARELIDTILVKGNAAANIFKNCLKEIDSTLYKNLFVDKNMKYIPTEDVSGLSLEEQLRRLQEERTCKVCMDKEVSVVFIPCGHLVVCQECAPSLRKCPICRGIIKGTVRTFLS
T1 sequence (P40337 whole entry, looked up): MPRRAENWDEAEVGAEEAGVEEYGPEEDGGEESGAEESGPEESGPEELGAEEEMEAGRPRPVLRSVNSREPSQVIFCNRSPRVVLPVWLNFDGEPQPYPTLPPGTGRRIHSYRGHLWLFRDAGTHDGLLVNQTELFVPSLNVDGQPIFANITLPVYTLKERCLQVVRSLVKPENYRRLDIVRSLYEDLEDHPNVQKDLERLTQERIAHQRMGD
T1 sequence (Q13490 whole entry, looked up): as the sequence (Q13490 whole entry) above
T2 sequence (P40337 whole entry, looked up): as the sequence (P40337 whole entry, looked up) above
T2 sequence (P98170 whole entry, looked up): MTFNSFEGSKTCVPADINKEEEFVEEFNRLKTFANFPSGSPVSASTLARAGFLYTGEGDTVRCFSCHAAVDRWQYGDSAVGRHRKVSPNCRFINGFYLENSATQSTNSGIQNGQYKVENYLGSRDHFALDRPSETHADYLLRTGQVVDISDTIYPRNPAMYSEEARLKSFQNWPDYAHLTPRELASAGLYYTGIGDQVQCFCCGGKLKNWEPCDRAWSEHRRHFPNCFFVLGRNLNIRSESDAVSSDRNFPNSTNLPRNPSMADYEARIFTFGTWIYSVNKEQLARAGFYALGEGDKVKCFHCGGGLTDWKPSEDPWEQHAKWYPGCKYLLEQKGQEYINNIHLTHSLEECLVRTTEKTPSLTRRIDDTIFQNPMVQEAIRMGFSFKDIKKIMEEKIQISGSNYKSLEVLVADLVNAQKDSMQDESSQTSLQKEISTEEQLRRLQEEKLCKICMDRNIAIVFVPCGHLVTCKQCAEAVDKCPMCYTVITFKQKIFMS
T5 sequence (P40337 whole entry, looked up): as the sequence (P40337 whole entry, looked up) above
T5 sequence (Q13489 whole entry, looked up): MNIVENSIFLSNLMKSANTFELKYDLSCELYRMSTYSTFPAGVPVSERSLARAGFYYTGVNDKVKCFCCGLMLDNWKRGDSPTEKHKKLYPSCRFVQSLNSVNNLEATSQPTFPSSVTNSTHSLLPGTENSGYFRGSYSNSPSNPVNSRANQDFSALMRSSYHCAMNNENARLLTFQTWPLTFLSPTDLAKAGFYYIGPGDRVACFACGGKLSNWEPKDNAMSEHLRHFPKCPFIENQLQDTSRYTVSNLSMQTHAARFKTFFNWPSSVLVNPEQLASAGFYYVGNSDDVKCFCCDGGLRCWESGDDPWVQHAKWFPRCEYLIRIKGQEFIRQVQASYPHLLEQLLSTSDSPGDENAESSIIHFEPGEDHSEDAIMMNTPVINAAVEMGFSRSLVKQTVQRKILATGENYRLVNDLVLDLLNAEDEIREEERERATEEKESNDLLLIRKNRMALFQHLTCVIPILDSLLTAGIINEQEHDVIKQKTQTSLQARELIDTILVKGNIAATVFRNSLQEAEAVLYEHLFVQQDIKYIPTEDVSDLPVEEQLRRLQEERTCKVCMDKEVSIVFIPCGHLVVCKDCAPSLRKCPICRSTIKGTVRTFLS
T3 sequence (P98170 whole entry, looked up): as the sequence (P98170 whole entry, looked up) above
T3 sequence (Q96SW2 whole entry, looked up): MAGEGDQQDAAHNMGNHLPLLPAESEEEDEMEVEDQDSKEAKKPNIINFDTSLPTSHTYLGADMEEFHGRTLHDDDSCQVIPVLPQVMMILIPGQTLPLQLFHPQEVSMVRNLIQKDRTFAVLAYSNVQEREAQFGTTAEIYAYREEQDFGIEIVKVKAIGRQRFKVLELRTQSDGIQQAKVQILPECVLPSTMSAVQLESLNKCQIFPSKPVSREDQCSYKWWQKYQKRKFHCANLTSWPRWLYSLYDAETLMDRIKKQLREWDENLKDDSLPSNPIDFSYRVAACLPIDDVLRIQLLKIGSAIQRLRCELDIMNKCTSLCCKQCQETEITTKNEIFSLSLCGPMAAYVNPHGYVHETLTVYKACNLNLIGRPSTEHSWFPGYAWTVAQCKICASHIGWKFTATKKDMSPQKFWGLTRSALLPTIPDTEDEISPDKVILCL
Sequence of Protein cereblon/Zinc finger protein Aiolos (Homo sapiens) (Q96SW2 whole entry, looked up): as above
Sequence of Protein cereblon/Zinc finger protein Aiolos (Homo sapiens) (Q9UKT9 whole entry, looked up): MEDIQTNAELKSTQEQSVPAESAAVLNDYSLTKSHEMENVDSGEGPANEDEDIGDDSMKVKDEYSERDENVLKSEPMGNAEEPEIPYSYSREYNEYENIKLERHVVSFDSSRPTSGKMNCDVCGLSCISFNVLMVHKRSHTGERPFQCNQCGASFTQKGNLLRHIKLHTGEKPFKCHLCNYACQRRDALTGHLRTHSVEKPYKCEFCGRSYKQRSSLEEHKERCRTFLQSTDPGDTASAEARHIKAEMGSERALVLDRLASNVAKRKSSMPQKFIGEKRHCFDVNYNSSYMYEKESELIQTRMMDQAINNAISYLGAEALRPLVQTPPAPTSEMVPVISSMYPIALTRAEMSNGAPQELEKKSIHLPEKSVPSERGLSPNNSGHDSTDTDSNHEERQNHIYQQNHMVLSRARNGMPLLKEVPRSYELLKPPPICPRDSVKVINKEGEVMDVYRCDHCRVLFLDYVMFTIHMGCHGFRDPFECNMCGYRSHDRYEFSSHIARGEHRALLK
T4 sequence (P40337 whole entry, looked up): as the sequence (P40337 whole entry, looked up) above
T4 sequence (P98170 whole entry, looked up): as the sequence (P98170 whole entry, looked up) above
T4 sequence (Q13489 whole entry, looked up): as the sequence (Q13489 whole entry, looked up) above
T4 sequence (Q13490 whole entry, looked up): as the sequence (Q13490 whole entry) above
Sequence of Protein cereblon/Baculoviral IAP repeat-containing protein 2 (Homo sapiens) (Q13490 whole entry, looked up): as the sequence (Q13490 whole entry) above
Sequence of Protein cereblon/Baculoviral IAP repeat-containing protein 2 (Homo sapiens) (Q96SW2 whole entry, looked up): as the sequence (Q96SW2 whole entry, looked up) above
Sequence of Protein cereblon-IAP (Homo sapiens) (P98170 whole entry, looked up): as the sequence (P98170 whole entry, looked up) above
Sequence of Protein cereblon-IAP (Homo sapiens) (Q13489 whole entry, looked up): as the sequence (Q13489 whole entry, looked up) above
Sequence of Protein cereblon-IAP (Homo sapiens) (Q13490 whole entry, looked up): as the sequence (Q13490 whole entry) above
Sequence of Protein cereblon-IAP (Homo sapiens) (Q96SW2 whole entry, looked up): as the sequence (Q96SW2 whole entry, looked up) above
Sequence of von Hippel-Lindau disease tumor suppressor (Homo sapiens) (P40337 whole entry, looked up): as the sequence (P40337 whole entry, looked up) above
Sequence of Baculoviral IAP repeat-containing protein 3 (Homo sapiens) (Q13489 whole entry): as the sequence (Q13489 whole entry, looked up) above
Sequence of Protein cereblon/Baculoviral IAP repeat-containing protein 3 (Homo sapiens) (Q13489 whole entry, looked up): as above
Sequence of Protein cereblon/Baculoviral IAP repeat-containing protein 3 (Homo sapiens) (Q96SW2 whole entry, looked up): as the sequence (Q96SW2 whole entry, looked up) above

With CN[C@@H](C)C(=O)N[C@H](C(=O)N1C[C@@H](Oc2cccc(OCCOCCOCC(=O)N[C@H](C(=O)N3C[C@H](O)C[C@H]3C(=O)NCc3ccc(-c4scnc4C)cc3)C(C)(C)C)c2)C[C@H]1C(=O)N[C@@H]1CCCc2ccccc21)C1CCCCC1 the Activity [1] was “Active”, the Activity [2] was “Active” and the Activity [3] was “Active”.
CN[C@@H](C)C(=O)N[C@H](C(=O)N1C[C@@H](Oc2ccccc2)C[C@H]1C(=O)N[C@@H]1CCCc2ccccc21)C1CCCCC1 was tested, and the Activity [4] was 47%, the Activity [5] was “Active” and the Activity [6] was 72%. For the same molecule, the Activity [7] was 7%.
For CN[C@@H](C)C(=O)N[C@H](C(=O)N1C[C@@H](Oc2cccc(OCCCCOCCCCNc3cccc4c3C(=O)N(C3CCC(=O)NC3=O)C4=O)c2)C[C@H]1C(=O)N[C@@H]1CCCc2ccccc21)C1CCCCC1 (some centres not stated), the Activity [8] was “Active”.
With CN[C@@H](C)C(=O)N[C@H](C(=O)N1C[C@@H](Oc2cccc(OCCCCCCCC(=O)N[C@H](C(=O)N3C[C@H](O)C[C@H]3C(=O)NCc3ccc(-c4scnc4C)cc3)C(C)(C)C)c2)C[C@H]1C(=O)N[C@@H]1CCCc2ccccc21)C1CCCCC1 the Activity [1] was “Active”, the Activity [2] was “Active” and the Activity [3] was “Active”.
With CN[C@@H](C)C(=O)N[C@H](C(=O)N1C[C@@H](Oc2cccc(OCCOCCCCCCOCCCCCCNc3cccc4c3C(=O)N(C3CCC(=O)N(C)C3=O)C4=O)c2)C[C@H]1C(=O)N[C@@H]1CCCc2ccccc21)C1CCCCC1 (some centres not stated) the Activity [9] was “inactive”.
In the case of CN[C@@H](C)C(=O)N[C@H](C(=O)N1C[C@@H](Oc2cccc(OCCCCOCCCC(=O)N[C@H](C(=O)N3C[C@H](O)C[C@H]3C(=O)NCc3ccc(-c4scnc4C)cc3)C(C)(C)C)c2)C[C@H]1C(=O)N[C@@H]1CCCc2ccccc21)C1CCCCC1, the Activity [10] is reported as “Active”.
In the case of CN[C@@H](C)C(=O)N[C@H](C(=O)N1C[C@@H](Oc2cccc(OCCCCC(=O)N[C@H](C(=O)N3C[C@@H](O)C[C@H]3C(=O)NCc3ccc(-c4scnc4C)cc3)C(C)(C)C)c2)C[C@H]1C(=O)N[C@@H]1CCCc2ccccc21)C1CCCCC1, the IC50 [11] is reported as greater than 5 µM.
In the case of CN[C@@H](C)C(=O)N[C@H](C(=O)N1C[C@@H](Oc2cccc(OCCCCC(=O)N[C@H](C(=O)N3C[C@H](O)C[C@H]3C(=O)NCc3ccc(-c4scnc4C)cc3)C(C)(C)C)c2)C[C@H]1C(=O)N[C@@H]1CCCc2ccccc21)C1CCCCC1, the Activity [12] is reported as “Active”, the Activity [13] is reported as “Active” and the Activity [14] is reported as 38%. The Activity [15] was “Active”.
CN[C@@H](C)C(=O)N[C@H](C(=O)N1C[C@@H](Oc2cccc(OCCCCCCCCNc3cccc4c3C(=O)N(C3CCC(=O)NC3=O)C4=O)c2)C[C@H]1C(=O)N[C@@H]1CCCc2ccccc21)C1CCCCC1 (some centres not stated) was tested, and the Activity [16] was 90%, the Activity [17] was 14% and the Activity [18] was 4%. For the same molecule, the Activity [19] was 5%.
In the case of CN[C@@H](C)C(=O)N[C@H](C(=O)N1CC(Oc2cccc(OCCCCCCOCCCCCCOCC(=O)N[C@H](C(=O)N3C[C@H](O)C[C@H]3C(=O)NCc3ccc(-c4scnc4C)cc3)C(C)(C)C)c2)C[C@H]1C(=O)N[C@@H]1CCCc2ccccc21)C1CCCCC1 (single isomer, unassigned), the Activity [1] is reported as “Active”, the Activity [2] is reported as “Active” and the Activity [3] is reported as “Active”.
CN[C@@H](C)C(=O)N[C@H](C(=O)N1C[C@@H](Oc2cccc(OCCCCCOCCCCCOCCCCCCNc3cccc4c3C(=O)N(C3CCC(=O)NC3=O)C4=O)c2)C[C@H]1C(=O)N[C@@H]1CCCc2ccccc21)C1CCCCC1 (some centres not stated) was tested, and the Activity [8] was “Active”.
CN[C@@H](C)C(=O)N[C@H](C(=O)N1C[C@@H](Oc2cccc(OCCCCCCOCCCCCCOCCCCCCOc3cc(-c4scnc4C)ccc3CNC(=O)[C@@H]3C[C@@H](O)CN3C(=O)[C@H](C(C)C)N3Cc4ccccc4C3=O)c2)C[C@H]1C(=O)N[C@@H]1CCCc2ccccc21)C1CCCCC1 was tested, and the Activity [20] was “inactive”, the Activity [21] was “inactive” and the Activity [22] was “Active”. The Activity [23] was “Active”, the Activity [24] was “Active” and the Activity [25] was “inactive”.
